# Hits are enriched below; roughly 4.3% of the tested compounds scored in any of these assays.
# m5-HT2A agonist: mouse Htr2a agonists via beta-arrestin recruitment, primary screen, cell-based, luminescence; actives 0.66% (n = 360,000); 5-hydroxytryptamine receptor 2A (Mus musculus), P35363; AID 624169, 2012; CHO-K1 mHTR2A beta-arrestin complementation; percent of 30 µM serotonin response; activation, % at 7.6 µM;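 active = activation above a run cutoff, the mean activation of all tested compounds plus 3 SD, cut at about 14% in these data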;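 note: 0% = plate median of compound wells and 100% = 30 µM serotonin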
# Target sequence (P35363 whole entry, looked up): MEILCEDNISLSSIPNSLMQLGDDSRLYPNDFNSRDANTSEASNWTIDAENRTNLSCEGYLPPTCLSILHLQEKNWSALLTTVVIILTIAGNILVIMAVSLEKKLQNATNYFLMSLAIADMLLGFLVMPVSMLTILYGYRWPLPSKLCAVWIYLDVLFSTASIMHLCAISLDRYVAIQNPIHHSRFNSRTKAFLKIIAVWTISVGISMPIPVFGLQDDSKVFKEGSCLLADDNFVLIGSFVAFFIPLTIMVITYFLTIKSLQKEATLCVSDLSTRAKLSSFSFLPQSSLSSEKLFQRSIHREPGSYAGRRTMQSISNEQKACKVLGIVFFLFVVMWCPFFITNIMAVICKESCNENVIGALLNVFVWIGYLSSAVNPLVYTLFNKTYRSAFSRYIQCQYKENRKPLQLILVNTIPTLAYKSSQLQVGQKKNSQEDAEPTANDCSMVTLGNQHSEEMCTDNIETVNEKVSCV
# MC4R barr agon: MC4R agonists recruiting beta-arrestin, primary screen, cell-based, luminescence, agonist arm of biased-ligand search; Melanocortin receptor 4 (Homo sapiens), P32245; U2OS MC4R beta-arrestin complementation; percent of melanotan II response, DMSO zero; activation, % at 8.9 µM; actives 0.98% (n = 360,000); AID 540308, 2011;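 active = activation above a per-plate cutoff, the mean activation of sample wells on that plate plus 3 SD, cut at about 8% in these data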
# MC4R antagonist: MC4R antagonists of cAMP signaling, primary screen, cell-based, TR-FRET, antagonist arm of biased-ligand search. AID 540295, 2011. Melanocortin receptor 4 (Homo sapiens), P32245. inhibition, % at 6.5 µM. actives 0.48% (n = 360,000). MC4R-expressing cells, MTII-stimulated cAMP, LANCE TR-FRET;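 active = inhibition above its plate's cutoff, the mean of tested wells on that plate plus 3 SD, cut at about 29% in these data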;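 note: 0% = Melanotan II alone and 100% = Melanotan II plus saturating MCL0020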
#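 Material: human MC4R-expressing U2OS cells. Probe or stimulus: Melanotan II challenge. Dosing: 6.5 µM single dose. Times: 30-min compound, 1-h challenge, 1-h detection, room temperature. Technique: TR-FRET with Eu-cAMP and labeled anti-cAMP, 671 nm. Replication: singlicate.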
# TAAR1 antag: human TAAR1 antagonists, primary screen, Fluo-8 calcium fluorescence, CHO RD-HGA16 cells. Trace amine-associated receptor 1 (Homo sapiens), Q96RJ0. antagonist. inhibition, % at 3 µM. actives 1.5% (n = 360,000). AID 624466, 2012;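 active = inhibition above a per-plate cutoff, the mean inhibition of test compounds on that plate plus 3 SD, cut at about 49% in these data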;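 note: 0% = DMSO plus EC80 beta-PEA response and 100% = DMSO alone without agonist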
#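 Test system: CHO RD-HGA16 cells bearing hTAAR1 | Reagent: β-PEA, EC80 | Compound dosing: 3 µM, single point | Schedule: Dye loading 75 min at 37 °C, then 30 min room temperature | Signal: Calcium fluorescence with Fluo-8 | Evaluation: Percent inhibition of PEA-evoked calcium signal, max/basal emission ratio | Control set: DMSO-only wells and EC80 β-PEA-stimulated wells | Repeats: Singlicate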
# TAAR1 ag: human TAAR1 agonists, primary screen, Fluo-8 calcium fluorescence, CHO RD-HGA16 cells. vehicle wells 0%, saturating PEA agonist 100%. AID 624467, 2012. activation, % at 3 µM. actives 0.99% (n = 360,000). Trace amine-associated receptor 1 (Homo sapiens), Q96RJ0;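 active = activation above the mean activation of all test compounds in the run plus 3 SD, cut at about 38% in these data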
#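 System: CHO-derived RD-HGA16 cells with stable Gα16 and human TAAR1 / Times: 17-24 h plating, Fluo-8 75 min 37 °C, 30 min RT / Technique: calcium-sensitive Fluo-8 signal, excitation 470-495, emission 515-575 nm / Measure: % activation relative to PEA EC100 response / Benchmarks: DMSO and PEA EC100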
# Beta2AR agonist: beta2AR agonists driving receptor internalization, primary screen, cell-based, FAP fluorogen, flow cytometry. Am2.2-beta2AR cells. Beta-2 adrenergic receptor (Homo sapiens), P07550. actives 0.43% (n = 340,000). response, % (test concentration not listed);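 active = response above a set limit, near 3 SD of response in nonfluorescent compounds, cut at about 42% in these data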
# nonsel antag count: nonselective antagonists in TAAR1 counter-screen cells, counter-screen for hTAAR1 antagonist project, cell-based, fluorescence, calcium | shares compounds with TAAR1 antag | counterscreen cell line, antagonist mode | inhibition, % at 3 µM | actives 77% (n = 2,400) | AID 651780, 2012; in the data active = inhibition above about 22%;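 note: CHO-Ga16 host cells stimulated with ATP at an EC80 level; 0% = agonist EC80 plus vehicle and 100% = vehicle without agonist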
# TAAR1 ant conf: human TAAR1 antagonists, retest of hits, confirmation, cell-based, fluorescence; shares compounds with TAAR1 antag; TAAR1-expressing cells, fluorescence antagonist read-out; inhibition, % at 3 µM; actives 40% (n = 2,400); in the data active = inhibition above about 49%;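 note: CHO-Ga16 host cells challenged with agonist PEA near its EC80; 0% = agonist at EC80 plus vehicle and 100% = vehicle with no agonist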
# Ga16 nonsel ag: calcium activation in Ga16-expressing cells, counter-screen for TAAR1 antagonist project, cell-based, fluorescence; shares compounds with TAAR1 antag; agonist counterscreen; activation, % at 3 µM; actives 18% (n = 2,400); in the data active = activation above about 12%;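 note: 0% = vehicle wells and 100% = saturating stimulus response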
# TAAR1 ag count: TAAR1 activation by candidate antagonists – cell-based, fluorescence, counter-screen for TAAR1 antagonist project; hTAAR1 cell line, agonist mode; activation, % at 3 µM; actives 2% (n = 2,400); shares compounds with TAAR1 antag; in the data active = activation above about 37%;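 note: CHO cells stably expressing TAAR1 with calcium dye readout; 0% = DMSO vehicle and 100% = full agonist response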
# * = called active by the depositor; . = no result given.
SMILES,m5-HT2A agonist,MC4R barr agon,MC4R antagonist,TAAR1 antag,TAAR1 ag,Beta2AR agonist,nonsel antag count,TAAR1 ant conf,Ga16 nonsel ag,TAAR1 ag count
CC(C)(C)OC(=O)NCc1ccc(CNC(=O)c2[nH]cnc2C(=O)Nc2ccccc2F)cc1,-3,9.3*,-1,71*,13,.,42*,46,11,13
Cc1ccccc1Nc1nc(N)nc(CCl)n1,3,2,1,-34,2,5,.,.,.,.
COc1ccc(OC)c(NC(=O)CCN2CCCC(C)C2)c1 (configuration not stated),-3,0,-2,-5,6,3,.,.,.,.
Cc1ccc(C(=O)NCC(c2ccco2)N2CCc3ccccc3C2)cc1C (configuration not stated),-7,0,14,-28,12,1,.,.,.,.
CC12CCC3c4ccc(O)c([N+](=O)[O-])c4CCC3C1CCC2=O (configuration not stated),1,1,-1,-9,1,.,.,.,.,.
Cc1cc2c(cc1C)-c1nnnn1C(N1CCC(Cc3ccccc3)CC1)C(=O)N2 (configuration not stated),10,.,.,-32,0,.,.,.,.,.
COc1cc(C(=O)N/N=C/c2ccc(OC(=O)c3ccccc3Cl)cc2)ccc1O,1,7,1,80*,13,17,30*,58*,11,35
COC(=O)c1cccc(S(=O)(=O)N(Cc2ccco2)Cc2cc3ccc(OC)cc3[nH]c2=O)c1,0,1,8,57*,21,7,33*,57*,10,7
COc1ccccc1OCCCOc1ccc(/C=C2\SC(=O)NC2=O)cc1OC,-4,2,11,82*,11,14,34*,53*,9,5
O=C1c2ccccc2C(c2nnnn2Cc2ccccc2)N1CCc1c[nH]c2ccccc12 (configuration not stated),1,.,.,72*,17,.,40*,62*,10,14
COc1ccc(NC(=O)CN(C)C(=O)c2cn(-c3ccccc3)nc2-c2cccs2)cc1,-2,-1,6,56*,11,5,24*,40,6,4
CCOC(=O)c1ccc(NC(=O)CN(C)S(=O)(=O)c2ccc(Br)s2)cc1,1,5,13,85*,12,-5,38*,48,9,6
COc1ccc(CCNC(=O)C2CCN(S(=O)(=O)c3ccc(F)cc3)CC2)cc1,-2,0,8,2,2,-3,.,.,.,.
Cc1c(Br)cccc1NC(=O)C1(C)CCN1CCc1ccccc1 (configuration not stated),-3,1,11,-7,-2,.,.,.,.,.
COc1cccc(CNC(=O)C2CCCN(S(=O)(=O)c3cccc4nonc34)C2)c1 (configuration not stated),1,0,3,-6,1,0,.,.,.,.
O=C(CCC(=O)Nc1ccc(Br)cc1)N/N=C/c1ccc(F)cc1,-3,1,3,5,18,-4,.,.,.,.
Oc1cccc(Nc2c3ccccc3nc3ccccc23)c1,-2,-2,-6,9,-2,7,.,.,.,.
CN(C)C(=O)COC(=O)c1ccccc1OCC(=O)Nc1ccc(SC(F)F)cc1,-4,1,7,64*,17,-8,32*,51*,11,8
CCN1C=C(Cc2cccs2)C2=C(C1)C(c1cccs1)C(C#N)=C(N)O2 (configuration not stated),-1,-2,-9,53*,26,22,20,38,6,9
CCOC(=O)c1ccccc1NC(=O)COC(=O)c1cc([N+](=O)[O-])ccc1N1CCOCC1,4,-3,8,59*,1,12,27*,30,7,3
CC1(c2nnc(-c3ccc(Cl)cc3)o2)CC(c2c(Cl)cccc2Cl)=NO1 (configuration not stated),1,-1,-3,56*,15,-14,23*,32,7,8
Cc1ccc(SCC(=O)Nc2cccc(-c3nnc(-c4ccco4)o3)c2)cc1,5,0,6,65*,12,2,38*,52*,10,8
CC(=N)C1=C(O)CC(c2ccccc2)CC1=O (configuration not stated),6,0,14,1,0,-3,.,.,.,.
Nc1ccccc1-c1n[nH]c(=S)s1,0,-2,3,.,.,-6,.,.,.,.
O=S(=O)(c1ccc(Br)cc1Cl)N1CCN(CCO)CC1,-3,-2,13,17,1,-7,.,.,.,.
SMILES,m5-HT2A agonist,MC4R barr agon,MC4R antagonist,TAAR1 antag,TAAR1 ag,Beta2AR agonist,nonsel antag count,TAAR1 ant conf,Ga16 nonsel ag,TAAR1 ag count
Cc1ccc(S(=O)(=O)NCC(=O)NCC(=O)NCCc2ccc(Cl)cc2)cc1C,-5,-1,9,-9,-1,.,.,.,.,.
C[C@@H]1CN([C@H](C)CO)C(=O)CCCn2nncc2CO[C@H]1CN(C)Cc1cccc(O)c1,6,-3,2,-14,2,.,.,.,.,.
Cc1nc(C)c(C(=O)N2CCCC(C(=O)c3cc(F)ccc3F)C2)s1 (configuration not stated),-3,-1,-5,-9,1,2,.,.,.,.
CN(c1ccc(NC(=O)Cc2cn(C)c3ccccc23)cc1)c1ccccn1,.,.,.,1,-2,.,.,.,.,.
O=S(=O)(NCCN1CCOCC1)c1cc(Cl)ccc1Cl,-4,0,15,-2,6,0,.,.,.,.
Cc1nc2ccccc2c(=O)n1/N=C/c1ccc(C(C)C)cc1,0,3,11,61*,4,14,31*,43,2,-3
